Calls of active or inactive are those of the source. No cut-off for these calls is given here. Where a SMILES comes first, the peptide text is derived from it. [ ]: non-standard residue; d: D form. The star is where a group is joined. d(aIle) = CC[C@H](C)[C@@H](N)C(=O)O; NMeF = CN[C@@H](Cc1ccccc1)C(=O)O; dDab = NCC[C@@H](N)C(=O)O; Octanoyl = CCCCCCCC(=O)*; Dab = NCC[C@H](N)C(=O)O; Aib = CC(C)(N)C(=O)O; Sar = CNCC(=O)O
How the values were obtained:
[1] = test system: D-peptidase BogQ; assay: Substrate activity at bacterial D-peptidase BogQ expressed in Escherichia coli BL21 assessed as enzyme-mediated compound hydrolysis at 50 uM incubated for 1 hr by UPLC-MS analysis; format: ADME; settings: bacteria; read-out: Activity
How it was run: (§1)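 His-purified (Ni-NTA) enzyme from IPTG-induced E. coli BL21 (200 μM IPTG after 15 °C hold). Substrate 50 μM with BogQ 20 nM for 1 h or TriFpep 200 nM for 24 h, 37 °C, in 25% PBS pH 7.4. Quenched with cold methanol, cleavage ratio by UPLC–MS at end point; two independent experiments.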

[2] = test system: D-peptidase TriF; assay: Substrate activity at Paenibacillus polymyxa CICC10580 D-peptidase TriF expressed in Escherichia coli BL21 assessed as enzyme-mediated compound hydrolysis at 50 uM incubated for 24 hrs by UPLC-MS analysis; format: ADME; settings: read-out: Activity; how it was run: as §1
[3] = test system: Escherichia coli; assay: Antibacterial activity against Escherichia coli NCTC 12241 assessed as bacterial growth inhibition by microbroth dilution method; format: functional
[4] = test system: Staphylococcus aureus; assay: Antibacterial activity against Staphylococcus aureus NCTC 10788 assessed as bacterial growth inhibition by microbroth dilution method; format: functional
[5] = Hemolytic activity in sheep erythrocytes assessed as hemolysis at 200 ug/ml incubated for 30 by spectrophotometry relative to control; format: ADME, cell-based, Ovis aries, Erythrocyte; settings: read-out: Activity
How it was run: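 Defibrinated sheep blood washed four times in PBS, resuspended, mixed 1:1 with peptide in PBS (200 μg/mL in well before mixing); 30 min, 37 °C. Diluted, centrifuged, supernatant absorbance at 415 nm. Percent hemolysis relative to 0.1% Triton X-100, PBS blank; triplicate, two independent experiments averaged.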

[6] = test system: Escherichia coli; assay: Binding affinity to Escherichia coli NCTC 12241 lipid 2 assessed as formation of zone of inhibition at 60 uM incubated for 16 hrs by spot-on-lawn assay
How it was run: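 E. coli NCTC 12241 suspended to OD600 ~1.0 in MHB, mixed into molten 0.75% MH soft agar and poured over 1.5% MHA. Peptide (final 60 μM) preincubated at 37 °C with 7 equiv chemically synthesized Gram-positive lipid II, 10 μL spotted alongside peptide alone; 16 h, 37 °C. Loss of inhibition zone indicates lipid II sequestration.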

Structure (SMILES) | metabolised at 1 h, 50 µM [1] | metabolised at 24 h, 50 µM [2] | MIC [3] | MIC [4] | hemolysis at 0.5 h, 200 ug/ml [5] | Activity [6]
CCCCCCCC(=O)N[C@@H](C(=O)N[C@H](CCN)C(=O)NCC(=O)N[C@H](CO)C(=O)N[C@H](Cc1c[nH]c2ccccc12)C(=O)N(C)CC(=O)N[C@@H](CCN)C(=O)N[C@H](CCN)C(=O)N[C@@](C)(Cc1ccccc1)C(=O)N[C@@H](CCC(=O)O)C(=O)N[C@H](C(=O)N[C@@H](C(=O)N[C@@H](C)C(=O)O)C(C)C)C(C)C)C(C)C | 39% | 0% | > 50 µg/mL | > 50 µg/mL | – | –
CCCCCCCC(=O)N[C@@H](C(=O)N[C@H](CCN)C(=O)NCC(=O)N[C@H](CO)C(=O)N[C@H](Cc1c[nH]c2ccccc12)C(=O)N(C)CC(=O)N[C@@H](CCN)C(=O)N[C@H](CCN)C(=O)N[C@@](C)(Cc1ccccc1)C(=O)N[C@@H](CCC(=O)O)C(=O)N[C@H](C(=O)N[C@@H](C(=O)N[C@@H](C)C(=O)O)[C@@H](C)CC)C(C)C)C(C)C | 40% | 0% | > 50 µg/mL | > 50 µg/mL | – | –
CCCCCCCC(=O)N[C@@H](C(=O)N[C@@H](CCN)C(=O)NCC(=O)N[C@H](CO)C(=O)N[C@H](Cc1c[nH]c2ccccc12)C(=O)N[C@@H](CO)C(=O)N[C@@H](CCN)C(=O)N[C@H](CCN)C(=O)N[C@@H](Cc1ccccc1)C(=O)N[C@@H](CCC(=O)O)C(=O)N[C@H](C(=O)N[C@@H](C(=O)N[C@@H](C)C(=O)O)C(C)C)C(C)C)C(C)C (Octanoyl-[dV][Dab]G[dS][dW]S[Dab][dDab]FEV[dV]A-OH) | 60% | – | > 50 µg/mL | > 50 µg/mL | – | –
CCCCCCCC(=O)N[C@@H](C(=O)N[C@H](C)C(=O)NCC(=O)N[C@H](CO)C(=O)N[C@H](Cc1c[nH]c2ccccc12)C(=O)N(C)CC(=O)N[C@@H](CCN)C(=O)N[C@H](CCN)C(=O)N(C)[C@@H](Cc1ccccc1)C(=O)N[C@@H](CCC(=O)O)C(=O)N[C@H](C(=O)N[C@@H](C(=O)N[C@@H](C)C(=O)O)C(C)C)C(C)C)C(C)C (Octanoyl-[dV][dA]G[dS][dW][Sar][Dab][dDab][NMeF]EV[dV]A-OH) | 11% | 0% | > 50 µg/mL | > 50 µg/mL | – | –
CCCCCCCC(=O)N[C@@H](C(=O)N[C@H](CCN)C(=O)NCC(=O)N[C@H](CO)C(=O)N[C@H](Cc1c[nH]c2ccccc12)C(=O)N[C@@H](CO)C(=O)N[C@@H](CCN)C(=O)N[C@H](CCN)C(=O)N(C)[C@@H](Cc1ccccc1)C(=O)N[C@@H](CCC(=O)O)C(=O)N[C@H](C(=O)N[C@@H](C(=O)N[C@@H](C)C(=O)O)C(C)C)C(C)C)C(C)C (Octanoyl-[dV][dDab]G[dS][dW]S[Dab][dDab][NMeF]EV[dV]A-OH) | 15% | – | 6.25 µg/mL | > 50 µg/mL | 30% | Active
CCCCCCCC(=O)N[C@@H](C(=O)N[C@H](CCN)C(=O)NCC(=O)N[C@H](CO)C(=O)N[C@H](Cc1c[nH]c2ccccc12)C(=O)N(C)CC(=O)N[C@@H](CCN)C(=O)N[C@H](CCN)C(=O)N(C)[C@@H](Cc1ccccc1)C(=O)N[C@@H](CCC(=O)O)C(=O)N[C@H](C(=O)N[C@@H](C(=O)N[C@@H](C)C(=O)O)[C@@H](C)CC)C(C)C)C(C)C (Octanoyl-[dV][dDab]G[dS][dW][Sar][Dab][dDab][NMeF]EV[d(aIle)]A-OH) | 46% | 0% | 3.13 µg/mL | > 50 µg/mL | – | –
CCCCCCCC(=O)N[C@@H](C(=O)N[C@H](CCN)C(=O)NCC(=O)N[C@H](CO)C(=O)N[C@H](Cc1c[nH]c2ccccc12)C(=O)N(C)CC(=O)N[C@@H](CCN)C(=O)N[C@H](CCN)C(=O)N(C)[C@@H](Cc1ccccc1)C(=O)N[C@@H](CCC(=O)O)C(=O)N[C@H](C(=O)N[C@@H](C(=O)N[C@@H](C)C(=O)O)C(C)C)C(C)C)C(C)C (Octanoyl-[dV][dDab]G[dS][dW][Sar][Dab][dDab][NMeF]EV[dV]A-OH) | 43% | 0% | 6.25 µg/mL | > 50 µg/mL | 60 to 78% | Active
CCCCCCCC(=O)N[C@@H](C(=O)N[C@H](CCN)C(=O)NC(C)(C)C(=O)N[C@H](CO)C(=O)N[C@H](Cc1c[nH]c2ccccc12)C(=O)N[C@@H](CO)C(=O)N[C@@H](CCN)C(=O)N[C@H](CCN)C(=O)N(C)[C@@H](Cc1ccccc1)C(=O)N[C@@H](CCC(=O)O)C(=O)N[C@H](C(=O)N[C@@H](C(=O)N[C@@H](C)C(=O)O)C(C)C)C(C)C)C(C)C (Octanoyl-[dV][dDab][Aib][dS][dW]S[Dab][dDab][NMeF]EV[dV]A-OH) | < 5% | – | > 50 µg/mL | > 50 µg/mL | – | –
CCCCCCCC(=O)N[C@@H](C(=O)N[C@H](CCN)C(=O)N(C)CC(=O)N[C@H](CO)C(=O)N[C@H](Cc1c[nH]c2ccccc12)C(=O)N[C@@H](CO)C(=O)N[C@@H](CCN)C(=O)N[C@H](CCN)C(=O)N(C)[C@@H](Cc1ccccc1)C(=O)N[C@@H](CCC(=O)O)C(=O)N[C@H](C(=O)N[C@@H](C(=O)N[C@@H](C)C(=O)O)C(C)C)C(C)C)C(C)C (Octanoyl-[dV][dDab][Sar][dS][dW]S[Dab][dDab][NMeF]EV[dV]A-OH) | < 5% | – | > 50 µg/mL | > 50 µg/mL | – | –
CCCCCCCC(=O)N[C@@H](C(=O)N[C@@H](C(=O)NCC(=O)N[C@H](CO)C(=O)N[C@H](Cc1c[nH]c2ccccc12)C(=O)N(C)CC(=O)N[C@@H](CCN)C(=O)N[C@H](CCN)C(=O)N(C)[C@@H](Cc1ccccc1)C(=O)N[C@@H](CCC(=O)O)C(=O)N[C@H](C(=O)N[C@@H](C(=O)N[C@@H](C)C(=O)O)C(C)C)C(C)C)C(C)C)C(C)C (Octanoyl-[dV][dV]G[dS][dW][Sar][Dab][dDab][NMeF]EV[dV]A-OH) | 12% | 0% | > 50 µg/mL | > 50 µg/mL | – | –

Continued, in another order:

metabolised at 1 h, 50 µM [1] | metabolised at 24 h, 50 µM [2] | MIC [3] | MIC [4] | Structure (SMILES) | hemolysis at 0.5 h, 200 ug/ml [5] | Activity [6]
39% | – | > 50 µg/mL | > 50 µg/mL | CCCCCCCC(=O)N[C@@H](C(=O)N[C@H](CCN)C(=O)NCC(=O)N[C@H](CO)C(=O)N[C@H](Cc1c[nH]c2ccccc12)C(=O)N[C@@H](CO)C(=O)N[C@@H](CCN)C(=O)N[C@H](CCN)C(=O)N[C@@](C)(Cc1ccccc1)C(=O)N[C@@H](CCC(=O)O)C(=O)N[C@H](C(=O)N[C@@H](C(=O)N[C@@H](C)C(=O)O)C(C)C)C(C)C)C(C)C | – | –
> 90% | 100% | 1.56 µg/mL | 50 µg/mL | CCCCCCCC(=O)N[C@@H](C(=O)N[C@H](CCN)C(=O)NCC(=O)N[C@H](CO)C(=O)N[C@H](Cc1c[nH]c2ccccc12)C(=O)N[C@@H](CO)C(=O)N[C@@H](CCN)C(=O)N[C@H](CCN)C(=O)N[C@@H](Cc1ccccc1)C(=O)N[C@@H](CCC(=O)O)C(=O)N[C@H](C(=O)N[C@@H](C(=O)N[C@@H](C)C(=O)O)C(C)C)C(C)C)C(C)C (Octanoyl-[dV][dDab]G[dS][dW]S[Dab][dDab]FEV[dV]A-OH) | 53% | –
– | 0% | 3.13 µg/mL | > 50 µg/mL | CCCCCCCC(=O)N[C@@H](C(=O)N[C@H](CCN)C(=O)NCC(=O)N[C@H](CO)C(=O)N[C@H](Cc1c[nH]c2ccccc12)C(=O)NC(C)(C)C(=O)N[C@@H](CCN)C(=O)N[C@H](CCN)C(=O)N[C@@H](Cc1ccccc1)C(=O)N[C@@H](CCC(=O)O)C(=O)N[C@H](C(=O)N[C@@H](C(=O)N[C@@H](C)C(=O)O)C(C)C)C(C)C)C(C)C (Octanoyl-[dV][dDab]G[dS][dW][Aib][Dab][dDab]FEV[dV]A-OH) | – | –
– | 0% | 3.13 µg/mL | > 50 µg/mL | CCCCCCCC(=O)N[C@@H](C(=O)N[C@H](CCN)C(=O)NCC(=O)N[C@H](CO)C(=O)N[C@H](Cc1c[nH]c2ccccc12)C(=O)N(C)CC(=O)N[C@@H](CCN)C(=O)N[C@H](CCN)C(=O)N[C@@H](Cc1ccccc1)C(=O)N[C@@H](CCC(=O)O)C(=O)N[C@H](C(=O)N[C@@H](C(=O)N[C@@H](C)C(=O)O)C(C)C)C(C)C)C(C)C (Octanoyl-[dV][dDab]G[dS][dW][Sar][Dab][dDab]FEV[dV]A-OH) | 38% | Active
> 90% | – | > 50 µg/mL | > 50 µg/mL | CCCCCCCC(=O)N[C@@H](C(=O)N[C@H](CCN)C(=O)NC(C)(C)C(=O)N[C@H](CO)C(=O)N[C@H](Cc1c[nH]c2ccccc12)C(=O)N[C@@H](CO)C(=O)N[C@@H](CCN)C(=O)N[C@H](CCN)C(=O)N[C@@H](Cc1ccccc1)C(=O)N[C@@H](CCC(=O)O)C(=O)N[C@H](C(=O)N[C@@H](C(=O)N[C@@H](C)C(=O)O)C(C)C)C(C)C)C(C)C (Octanoyl-[dV][dDab][Aib][dS][dW]S[Dab][dDab]FEV[dV]A-OH) | – | –
> 90% | – | > 50 µg/mL | > 50 µg/mL | CCCCCCCC(=O)N[C@@H](C(=O)N[C@H](CCN)C(=O)N(C)CC(=O)N[C@H](CO)C(=O)N[C@H](Cc1c[nH]c2ccccc12)C(=O)N[C@@H](CO)C(=O)N[C@@H](CCN)C(=O)N[C@H](CCN)C(=O)N[C@@H](Cc1ccccc1)C(=O)N[C@@H](CCC(=O)O)C(=O)N[C@H](C(=O)N[C@@H](C(=O)N[C@@H](C)C(=O)O)C(C)C)C(C)C)C(C)C (Octanoyl-[dV][dDab][Sar][dS][dW]S[Dab][dDab]FEV[dV]A-OH) | – | –

From ChEMBL document CHEMBL4321830, “A Chemical-Intervention Strategy To Circumvent Peptide Hydrolysis by d-Stereoselective Peptidases” (J Med Chem, 2019)
